# Tests used:
# [1] = test system: NCI-H460; assay: Antiproliferative activity against human NCI-H460 cells using 1% DMSO/water compound formulation after 72 hrs by MTT assay; assay type: functional, cell-based; conditions: NCI-H460, 72 h
# Method in brief: (§1)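 MTT anti-proliferation on NSCLC lines. Compounds dissolved in DMSO, diluted with water to 1% DMSO, then into growth medium (max 0.032% DMSO on cells); or dissolved in 10% (w/v) 2-HPβCD in water, then diluted (max 0.008% w/w 2-HPβCD in wells; vehicle controls at 0.008%). IC50 = concentration giving 50% loss of viability versus control cells. Cisplatin dissolved in water with stirring.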
# [2] = test system: NCI-H460; assay: Antiproliferative activity against human NCI-H460 cells using 10% 2-HPbetaCD compound formulation after 72 hrs by MTT assay; assay type: functional, cell-based; conditions: NCI-H460, 72 h; method in brief: as §1
# [3] = test system: NCI-H1975; assay: Antiproliferative activity against human NCI-H1975 cells using 1% DMSO/water compound formulation after 72 hrs by MTT assay; assay type: functional, cell-based; conditions: NCI-H1975, 72 h; method in brief: as §1
# [4] = test system: NCI-H1975; assay: Antiproliferative activity against human NCI-H1975 cells using 10% 2-HPbetaCD compound formulation after 72 hrs by MTT assay; assay type: functional, cell-based; conditions: NCI-H1975, 72 h; method in brief: as §1
# [5] = test system: A549; assay: Antiproliferative activity against human A549 cells using 1% DMSO/water compound formulation after 72 hrs by MTT assay; assay type: functional, cell-based; conditions: A549, 72 h; method in brief: as §1
# [6] = test system: A549; assay: Antiproliferative activity against human A549 cells using 10% 2-HPbetaCD compound formulation after 72 hrs by MTT assay; assay type: functional, cell-based; conditions: A549, 72 h; method in brief: as §1
# [7] = test system: HCC827; assay: Antiproliferative activity against human HCC827 cells using 1% DMSO/water compound formulation after 72 hrs by MTT assay; assay type: functional, cell-based; conditions: HCC827, 72 h; method in brief: as §1
# [8] = test system: HCC827; assay: Antiproliferative activity against human HCC827 cells using 10% 2-HPbetaCD compound formulation after 72 hrs by MTT assay; assay type: functional, cell-based; conditions: HCC827, 72 h; method in brief: as §1
# [9] = Aqueous solubility of the compound in water; assay type: physicochemical; conditions: buffer
# [10] = Solubility of the compound in 1% DMSO/water solution; assay type: physicochemical; conditions: buffer
# [11] = Solubility of the compound in 10% 2-HPbetaCD/water solution; assay type: physicochemical
# [12] = test system: A549; assay: Growth inhibition of human A549 cells assessed as cell growth at 10 uM after 24 hrs by SRB assay relative to control; assay type: functional; conditions: A549, 24 h, read-out: Activity
# Method in brief: (§2)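 NCI DTP one-dose screen: cells plated at density set by doubling rate, incubated overnight, then exposed to compound at 10 μM for 24 hours. Growth percentage from protein density at end versus start of experiment, relative to initial cell number.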
# [13] = test system: EKVX; assay: Growth inhibition of human EKVX cells assessed as cell growth at 10 uM after 24 hrs by SRB assay relative to control; assay type: functional; conditions: read-out: Activity; method in brief: as §2
# [14] = test system: HOP-62; assay: Growth inhibition of human HOP62 cells assessed as cell growth at 10 uM after 24 hrs by SRB assay relative to control; assay type: functional; conditions: HOP-62, 24 h, read-out: Activity; method in brief: as §2
# [15] = test system: HOP-92; assay: Growth inhibition of human HOP92 cells assessed as cell growth at 10 uM after 24 hrs by SRB assay relative to control; assay type: functional; conditions: HOP-92, 24 h, read-out: Activity; method in brief: as §2
# [16] = test system: NCI-H226; assay: Growth inhibition of human NCI-H226 cells assessed as cell growth at 10 uM after 24 hrs by SRB assay relative to control; assay type: functional; conditions: NCI-H226, 24 h, read-out: Activity; method in brief: as §2
# [17] = test system: NCI-H23; assay: Growth inhibition of human NCI-H23 cells assessed as cell growth at 10 uM after 24 hrs by SRB assay relative to control; assay type: functional; conditions: NCI-H23, 24 h, read-out: Activity; method in brief: as §2
# [18] = test system: NCI-H322M; assay: Growth inhibition of human NCI-H322M cells assessed as cell growth at 10 uM after 24 hrs by SRB assay relative to control; assay type: functional; conditions: read-out: Activity; method in brief: as §2
# [19] = test system: NCI-H460; assay: Growth inhibition of human NCI-H460 cells assessed as cell growth at 10 uM after 24 hrs by SRB assay relative to control; assay type: functional; conditions: NCI-H460, 24 h, read-out: Activity; method in brief: as §2
# [20] = test system: A549; assay: Growth inhibition of human A549 cells after 24 hrs by SRB assay; assay type: functional; conditions: A549, 24 h; for CC50: read-out: LC50 (the source's name)
# [21] = test system: EKVX; assay: Growth inhibition of human EKVX cells after 24 hrs by SRB assay; assay type: functional
# [22] = test system: HOP-62; assay: Growth inhibition of human HOP62 cells after 24 hrs by SRB assay; assay type: functional; conditions: HOP-62, 24 h
# [23] = test system: HOP-92; assay: Growth inhibition of human HOP92 cells after 24 hrs by SRB assay; assay type: functional; conditions: HOP-92, 24 h; for CC50: read-out: LC50 (the source's name)
# [24] = test system: NCI-H226; assay: Growth inhibition of human NCI-H226 cells after 24 hrs by SRB assay; assay type: functional; conditions: NCI-H226, 24 h
# [25] = test system: NCI-H23; assay: Growth inhibition of human NCI-H23 cells after 24 hrs by SRB assay; assay type: functional; conditions: NCI-H23, 24 h; for CC50: read-out: LC50 (the source's name)
# [26] = test system: NCI-H322M; assay: Growth inhibition of human NCI-H322M cells after 24 hrs by SRB assay; assay type: functional
# [27] = test system: NCI-H460; assay: Growth inhibition of human NCI-H460 cells after 24 hrs by SRB assay; assay type: functional; conditions: NCI-H460, 24 h; for CC50: read-out: LC50 (the source's name)
# [28] = test system: NCI-H522; assay: Growth inhibition of human NCI-H522 cells after 24 hrs by SRB assay; assay type: functional; conditions: NCI-H522, 24 h; for CC50: read-out: LC50 (the source's name)
smiles,measurement,setting,value
CC(C)c1n(Cc2ccc3ccccc3c2)cc[n+]1Cc1ccc2ccccc2c1.[Br-],IC50,[1],0.92 µM
same,IC50,[2],0.86 µM
same,IC50,[3],0.69 µM
same,IC50,[4],0.62 µM
same,IC50,[5],2.54 µM
same,IC50,[6],2.13 µM
same,IC50,[7],1.29 µM
same,IC50,[8],1.14 µM
same,solubility,[9],< 0.5 mg/mL
same,solubility,[10],Soluble
same,solubility,"[11]; 10% 2-HPbetaCD/water solution, read-out: solubility",> 4.4 mg/mL
CCCc1n(Cc2ccc3ccccc3c2)cc[n+]1Cc1ccc2ccccc2c1.[Br-],IC50,[1],1.91 µM
same,IC50,[2],2.13 µM
same,IC50,[3],0.85 µM
same,IC50,[4],0.63 µM
same,IC50,[5],2.93 µM
same,IC50,[6],2.81 µM
same,IC50,[7],1.45 µM
same,IC50,[8],1.25 µM
same,solubility,[9],< 0.5 mg/mL
same,solubility,[10],Soluble
same,solubility,[11]; buffer,> 4.4 mg/mL
same,growth at 10 µM,[12],31.6%
same,growth at 10 µM,[13],21.1%
same,growth at 10 µM,[14],5.82%
same,growth at 10 µM,[15],-38.3%
same,growth at 10 µM,[16],0.23%
same,growth at 10 µM,[17],-28.2%
same,growth at 10 µM,[18],23.2%
same,growth at 10 µM,[19],3.26%
same,GI50,[20],2.67 µM
same,TGI,[20],12.1 µM
same,CC50,[20],60.3 µM
same,GI50,[21],1.71 µM
same,LC50,[21],60.5 µM
same,TGI,[21],11.4 µM
same,GI50,[22],1.26 µM
same,LC50,[22],6.19 µM
same,TGI,[22],2.8 µM
same,GI50,[23],0.863 µM
same,TGI,[23],2.66 µM
same,CC50,[23],7.58 µM
same,GI50,[24],1.31 µM
same,LC50,[24],> 100 µM
same,TGI,[24],3.92 µM
same,GI50,[25],0.521 µM
same,TGI,[25],2.51 µM
same,CC50,[25],9.77 µM
same,GI50,[26],1.96 µM
same,LC50 (lethal concentration 50%),[26],23.8 µM
same,TGI,[26],6 µM
same,GI50,[27],1.22 µM
same,TGI,[27],3.01 µM
same,CC50,[27],7.44 µM
same,GI50,[28],0.378 µM
same,TGI,[28],1.68 µM
same,CC50,[28],4.92 µM
Cc1n(Cc2ccc3ccccc3c2)cc[n+]1Cc1ccc2ccccc2c1.[Br-],IC50,[1],2.53 µM
same,IC50,[2],2.7 µM
same,IC50,[3],0.83 µM
same,IC50,[4],0.75 µM
same,IC50,[5],3.42 µM
same,IC50,[6],3.43 µM
same,IC50,[7],2.34 µM
same,IC50,[8],1.98 µM
same,solubility,[9],< 0.5 mg/mL
same,solubility,[10],Soluble
same,solubility,[11]; buffer,> 4.4 mg/mL
same,growth at 10 µM,[12],42.3%
same,growth at 10 µM,[13],47%
same,growth at 10 µM,[14],18%
same,growth at 10 µM,[15],-20.3%
same,growth at 10 µM,[16],19%
same,growth at 10 µM,[17],5.53%
same,growth at 10 µM,[18],48.9%
same,growth at 10 µM,[19],9.12%
same,GI50,[20],3.81 µM
same,TGI,[20],21.3 µM
same,CC50,[20],66.1 µM
same,GI50,[21],2.32 µM
same,LC50,[21],52.4 µM
same,TGI,[21],17.1 µM
same,GI50,[22],1.6 µM
same,LC50,[22],45.3 µM
same,TGI,[22],8.35 µM
same,GI50,[23],0.673 µM
same,TGI,[23],3.64 µM
same,CC50,[23],26.4 µM
same,GI50,[24],1.85 µM
same,LC50,[24],64.1 µM
same,TGI,[24],10.4 µM
same,GI50,[25],0.717 µM
same,TGI,[25],2.93 µM
same,CC50,[25],10.4 µM
same,GI50,[26],2.46 µM
same,LC50 (lethal concentration 50%),[26],32.9 µM
same,TGI,[26],10.4 µM
same,GI50,[27],1.59 µM
same,TGI,[27],10.7 µM
same,CC50,[27],44 µM
same,GI50,[28],0.256 µM
same,TGI,[28],1.81 µM
same,CC50,[28],6.72 µM

# — ChEMBL document CHEMBL4002637, “Synthesis, characterization, in vitro SAR and in vivo evaluation of N,N'bisnaphthylmethyl 2-alkyl substituted imidazolium salts against NSCLC” (Bioorg Med Chem Lett, 2017)
